High-throughput results: PubChem BioAssay, Broad Institute
Only a selection was taken, and hits are over-represented in it overall.
INS-1E rescue: rescue of cytokine-induced death in INS-1E beta cells | 0.1% of 20,000 active | protection from cytokine-induced ATP loss, % at 10 µM | INS-1E cytokine-induced death, ATP luminescence, 48 h; normalised: neutral wells 0, positive control 100;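 active means mean replicate protection from cytokine-induced ATP loss at least 50% and at least 75% of replicates each reaching 50%; inconclusive means meets only one of the two criteria, mean or replicate share; inactive means fails both the mean and replicate share criteria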
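Material: INS-1E rat cells; Quantity: 8000 cells/well; Buffer or medium: phenol-red-free RPMI with 5% fetal bovine serum; Probe or stimulus: cytokine cocktail of IFN-γ, TNF-α and IL-1β; Compound dosing: single test concentration per compound, delivered by pin transfer; Incubation: 48 h co-treatment, 10 min post-lysis read; Signal: CellTiter-Glo luminescence.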
A1 apoptosis 2: A1 inhibition read as caspase activation; caspase activation, % (test concentration not listed); MEF A1-2A-BIM cells, caspase-Glo luminescence, 3 h; percent of clofoctol response, DMSO zero; 24,000 tested, under 10 active; AID 2465; in the data active means caspase activation above about 5.9%; inconclusive means no clear call, values can overlap the other calls; inactive means below about 2.2%
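System: mouse embryonic fibroblasts co-expressing A1 and BIM (A1-2A-BIM), primed for A1 dependence; amount: 2500 cells/well; doses: 50 nL pinned compound; schedule: cells settled overnight, compound exposure 3 h at 37 °C, 5% CO2; detection: Caspase-Glo 3/7 luminescence, 1 h at room temperature; read-out: Caspase-3/7 activation, seen as rise in luminescence signal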
T cruzi HTS: inhibitors of intracellular Trypanosoma cruzi | 4.9% of 22,000 active | activity score (inhibition), % at 5.01 µM | intracellular Trypanosoma cruzi in host cells, plate reader; in the data active means activity score above about 55%; inconclusive means no clear call, values can overlap the other calls;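 further: parasites and compound incubated about four days before reading; 0% = median of neutral control wells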
An asterisk follows results filed as active; ? = inconclusive; nt = no result given.

SMILES	INS-1E rescue	A1 apoptosis 2	T cruzi HTS
C[C@@H]1CN([C@H](C)CO)C(=O)c2cccc(NS(=O)(=O)c3cccs3)c2O[C@@H]1CN(C)C(=O)Nc1ccc(C(F)(F)F)cc1	-35	1	71*
C[C@H]1CN([C@@H](C)CO)C(=O)Cc2cc(NC(=O)Nc3ccc(C(F)(F)F)cc3)ccc2O[C@@H]1CN(C)CC1CCCCC1	-42	0	63*
C[C@@H]1CN([C@@H](C)CO)C(=O)c2cc(NC(=O)Nc3cccc4ccccc34)ccc2O[C@H]1CN(C)Cc1ccccc1	-15	nt	?
O=C(CCCCC(=O)NN=C1CCCCCC1)NO	2	0	3
COc1cc(CO)ccc1OC(C)=O	nt	1	nt
O=C(CCCCCCC(=O)Nc1ccccc1O)N/N=C/c1ccc(O)c(O)c1O	23	nt	51
C[C@@H]1CCCCO[C@@H](CN(C)Cc2ccc(Cl)c(Cl)c2)[C@@H](C)CN([C@H](C)CO)C(=O)c2cc(NS(=O)(=O)c3ccc(Cl)cc3)ccc2O1	-13	-2	72*
C[C@H](CO)N1C[C@H](C)[C@H](CN(C)S(=O)(=O)c2cccs2)Oc2ncc(C#CCN(C)C)cc2C1=O	nt	nt	1
C[C@@H]1CN([C@@H](C)CO)C(=O)c2cccc(NC(=O)c3ccncc3)c2O[C@@H]1CN(C)Cc1ccc(Oc2ccccc2)cc1	-20	2	78*
N#Cc1ccc(/C=N/NC(=O)CCCCCCC(=O)NO)cc1	nt	1	nt
C[C@H]1CN([C@@H](C)CO)C(=O)c2cccc(NC(=O)c3ccncc3)c2O[C@@H]1CN(C)Cc1ccncc1	5	nt	-17
C[C@H](CO)N1C[C@H](C)[C@H](CN(C)S(=O)(=O)c2cccs2)Oc2ncc(C#Cc3ccccc3)cc2C1=O	nt	1	73*
COc1ccc(NC(=O)N(C)C[C@@H]2Oc3ncc(C#CC(C)(C)O)cc3C(=O)N([C@H](C)CO)C[C@@H]2C)cc1	nt	-1	-5
C[C@@H]1CN([C@@H](C)CO)C(=O)c2cccc(NS(=O)(=O)c3cccs3)c2O[C@@H]1CN(C)C(=O)Nc1ccc(F)cc1	9	nt	14
C[C@@H]1CN([C@H](C)CO)C(=O)Cc2cc(NC(=O)Cc3cn(C)c4ccccc34)ccc2O[C@H]1CN(C)Cc1ccc(Cl)c(Cl)c1	-17	nt	63*
NC(=O)COc1ccc(/C=N/NC(=O)CCCCCCC(=O)NO)cc1	nt	0	nt
CC(C)(C)OC(=O)NC1(/C=N/NC(=O)CCCCCCC(=O)NO)CCCC1	nt	0	nt
C[C@H](CO)N1C[C@H](C)[C@H](CN(C)S(=O)(=O)c2ccc(F)cc2)Oc2ncc(C#Cc3ccc(F)cc3)cc2C1=O	nt	-1	66*
COc1ccc(S(=O)(=O)Nc2ccc3c(c2)CC(=O)N([C@H](C)CO)C[C@@H](C)[C@H](CN(C)CC2CCCCC2)O3)cc1	-9	-1	59*
CO[C@H]1O[C@H](CO)[C@@H](OC(=O)Nc2ccc3c(c2)OCO3)[C@H](OC(=O)Nc2ccccc2)[C@@H]1OC(=O)Nc1ccccc1	nt	-2	nt
O=C(CCCCCC(=O)N/N=C/CCC1CCCCC1)NO	nt	1	nt
C[C@H]1CN([C@@H](C)CO)C(=O)c2cccc(NC(=O)Nc3ccc(C(F)(F)F)cc3)c2O[C@@H]1CN(C)Cc1ccc2c(c1)OCO2	-13	nt	52
C[C@@H]1CN([C@H](C)CO)C(=O)c2cccc(NC(=O)CCCCCC(=O)Nc3ccccc3N)c2O[C@@H]1CN(C)Cc1ccc(Oc2ccccc2)cc1	17	1	15
C[C@@H]1CN([C@@H](C)CO)C(=O)Cc2cc(NC(=O)Nc3ccc(F)cc3)ccc2O[C@@H]1CN(C)Cc1ccc(Oc2ccccc2)cc1	0	nt	75*
O=C(CCCCCCC(=O)Nc1ccccc1O)N/N=C/c1ccccc1	nt	0	nt
SMILES	INS-1E rescue	A1 apoptosis 2	T cruzi HTS
C[C@@H]1CCCCO[C@H](CN(C)C(=O)Nc2ccc(F)cc2)[C@@H](C)CN([C@H](C)CO)C(=O)c2cc(NC(=O)Nc3ccc(F)cc3)ccc2O1	-3	0	59*
C[C@H](CO)N1C[C@H](C)[C@@H](CN(C)Cc2ccc(-c3ccccc3)cc2)Oc2c(NC(=O)NC3CCCCC3)cccc2C1=O	-19	nt	68*
COc1ccc(S(=O)(=O)Nc2ccc3c(c2)CC(=O)N([C@H](C)CO)C[C@H](C)[C@@H](CN(C)Cc2ccc(Cl)c(Cl)c2)O3)cc1	nt	-1	nt
C[C@@H]1CN([C@@H](C)CO)C(=O)c2cc(NC(=O)Cc3ccccc3)ccc2O[C@@H](C)CCCCO[C@H]1CN(C)C(=O)Nc1ccccc1	nt	-1	nt
C[C@@H]1CN([C@@H](C)CO)C(=O)Cc2cc(NC(=O)Nc3cccc4ccccc34)ccc2O[C@H]1CN(C)Cc1ccccc1	nt	1	nt
O=C(N/N=C/C=C/c1ccccc1)c1ccccc1O	-57	-2	-25
C[C@@H]1CCCCO[C@H](CN(C)Cc2ccccc2)[C@@H](C)CN([C@H](C)CO)C(=O)c2cc(NC(=O)Nc3ccc(C(F)(F)F)cc3)ccc2O1	-18	0	71*
C[C@H](CO)N1C[C@H](C)[C@@H](CN(C)Cc2ccc(Oc3ccccc3)cc2)Oc2c(NC(=O)c3ccncc3)cccc2C1=O	-2	0	66*
Cc1ccc(S(=O)(=O)Nc2ccc3c(c2)C(=O)N([C@H](C)CO)C[C@@H](C)[C@@H](CN(C)Cc2ccc4c(c2)OCO4)O3)cc1	-4	-1	8
COc1cccc(S(=O)(=O)N(C)C[C@@H]2Oc3ncc(-c4ccccc4)cc3C(=O)N([C@H](C)CO)C[C@@H]2C)c1	0	nt	31
COCCOC(=O)N1C(=O)[C@@]2(c3cc(C#CC4=CCCCC4)ccc31)[C@H](C(=O)N1CCN(c3ncccn3)CC1)[C@H]1C(=O)O[C@H](c3ccccc3)[C@H](c3ccccc3)N1[C@@H]2c1ccc(O)cc1	nt	0	nt
C[C@H]1CN([C@@H](C)CO)C(=O)Cc2cc(NC(=O)Nc3ccc(F)cc3)ccc2O[C@H]1CN(C)CC1CCCCC1	-3	nt	-5
Cc1ccc(O)c(/C=N/NC(=O)CCCCC(=O)NO)c1	22	nt	17
C[C@H](CO)N1C[C@H](C)[C@H](CN(C)S(=O)(=O)c2ccc(Cl)cc2)Oc2c(NC(=O)CCCCCC(=O)Nc3ccccc3N)cccc2C1=O	10	1	74*
C[C@@H]1CN([C@H](C)CO)C(=O)c2cc(NC(=O)Nc3ccc(C(F)(F)F)cc3)ccc2O[C@@H]1CN(C)CC1CCCCC1	-7	nt	48
COc1cc2c(cc1OC)CN(C(=O)[C@H]1[C@@H]3C(=O)O[C@@H](c4ccccc4)[C@@H](c4ccccc4)N3[C@@H](c3ccc(O)cc3)[C@]13C(=O)Nc1ccc(C#CC4=CCCCC4)cc13)CC2	nt	-1	nt
C[C@H](CO)N1C[C@H](C)[C@H](CN(C)C(=O)Nc2ccc3c(c2)OCO3)Oc2ncc(C#Cc3ccc(C(F)(F)F)cc3)cc2C1=O	nt	0	83*
